Screening results from PubChem.
NPR1 activator: GC-A (human) enzyme activation; activation, % at 10 µM; HEK293 GC-A cells, cGMP TR-FRET, EC30 ANP; 0% at EC30 ANP, 100% saturating ANP; 370,000 compounds, 0.14% hits; AID 1671463; P16066; in the data active = activation above about 40%
GalR3 antag: antagonists of human GalR3 | O60755 | HEK293 GalR3-CNG cAMP membrane potential fluorescence; galR3 body fused to GalR1 C-terminus | inhibition, % at 3 µM | 360,000 compounds, 0.44% hits | AID 651719;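 active = inhibition above the screen-wide average plus 3 SD, cut at about 13% in these data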;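 also: forskolin and galanin both at EC90 stimulate the cells; cAMP rise reported by CNG channel membrane potential dye signal; 0% = forskolin plus galanin with DMSO and 100% = forskolin alone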
NPR2 activator: GC-B (human) receptor activation. 370,000 compounds, 0.11% hits. activation, % at 10 µM. P20594. AID 1920062. HEK293-GC-B cells, CNP EC30, cGMP TR-FRET; 0% at EC30 CNP, 100% saturating CNP;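 active = activation at 10 µM reaching about 35% in either raw or pattern-adjusted values, limit read from the data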
Target sequence (P20594 whole entry, looked up): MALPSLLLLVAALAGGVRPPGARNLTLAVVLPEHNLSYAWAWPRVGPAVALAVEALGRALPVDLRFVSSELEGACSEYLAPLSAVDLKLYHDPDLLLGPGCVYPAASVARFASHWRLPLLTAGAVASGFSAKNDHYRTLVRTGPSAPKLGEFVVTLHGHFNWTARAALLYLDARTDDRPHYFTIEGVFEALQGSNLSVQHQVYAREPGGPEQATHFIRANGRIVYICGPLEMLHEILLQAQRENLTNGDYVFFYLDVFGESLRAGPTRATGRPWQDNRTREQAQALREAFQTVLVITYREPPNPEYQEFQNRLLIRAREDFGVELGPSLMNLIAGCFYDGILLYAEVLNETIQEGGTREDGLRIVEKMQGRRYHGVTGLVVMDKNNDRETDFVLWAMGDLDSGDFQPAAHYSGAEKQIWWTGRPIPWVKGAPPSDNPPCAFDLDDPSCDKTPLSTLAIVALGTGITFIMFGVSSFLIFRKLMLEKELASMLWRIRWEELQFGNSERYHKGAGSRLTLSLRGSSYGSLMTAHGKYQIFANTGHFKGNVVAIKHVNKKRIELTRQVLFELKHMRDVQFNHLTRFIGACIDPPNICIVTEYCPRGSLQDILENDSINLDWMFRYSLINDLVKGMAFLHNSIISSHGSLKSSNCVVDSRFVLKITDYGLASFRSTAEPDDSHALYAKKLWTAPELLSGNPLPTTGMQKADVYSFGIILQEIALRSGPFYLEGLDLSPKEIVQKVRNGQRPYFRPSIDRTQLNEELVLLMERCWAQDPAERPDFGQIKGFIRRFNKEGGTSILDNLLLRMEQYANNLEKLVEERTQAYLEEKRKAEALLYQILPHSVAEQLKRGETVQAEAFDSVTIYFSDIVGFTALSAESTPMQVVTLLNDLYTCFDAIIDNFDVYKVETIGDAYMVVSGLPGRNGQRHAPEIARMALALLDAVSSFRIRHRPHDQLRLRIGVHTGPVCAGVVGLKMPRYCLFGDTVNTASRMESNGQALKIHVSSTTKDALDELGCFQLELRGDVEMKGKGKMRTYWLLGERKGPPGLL
Arrestin-AP2 inh: human beta-arrestin and AP2 interaction inhibition. FITC-arrestin peptide / GST-AP2 beads, flow cytometry; AP2 beta2 appendage carries R879A mutation. inhibition, % at 10 µM. 340,000 compounds, 0.31% hits;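 active = inhibition above a set limit, near 3 SD of compounds lacking own fluorescence, cut at about 54% in these data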;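 also: plate controls were DMSO wells for no effect and 5 µM unlabelled arrestin peptide for full effect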
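Assay system: GST-AP2 R879A bound to glutathione beads, E. coli-expressed; Medium: PBS with 0.05% Tween 20 and 0.1% BSA; Also added: fluorescein-tagged arrestin peptide at 50 nM final; Timing: 12 min plus 1 h, RT; Measured by: flow cytometry, FL1 (488/535 nm); Evaluation: percent drop in bead-associated FITC signal.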
Starred values were filed as active, the others as inactive; · = no result shown. Rows were chosen to be rich in hits. Some 0.94% of all compounds tested hit in one or more screens of this group.

SMILES	NPR1 activator	GalR3 antag	NPR2 activator	Arrestin-AP2 inh
c1ccc(Cn2nnc3c(Nc4ccc5c(c4)OCO5)nc(C4CC4)nc32)cc1	34.0	-8.2	41.2*	3.7
Cn1c(=O)c2c(nc(N/N=C3\CCCc4ccccc43)n2Cc2ccc(F)cc2)n(C)c1=O	33.9	-2.0	49.6*	-4.3
CC(C)C[C@H]1COc2cc(Br)ccc2S(=O)(=O)N1Cc1cn(Cc2ccc(Cl)cc2)nn1	1.2	·	-0.2	·
C[C@@H]1CN(C(=O)OC(C)(C)C)CCN1c1ccc(N2CC[C@@H](O)C2)c(C#N)c1	3.1	0.2	5.3	·
Cc1[nH]c2ccccc2c1C(=O)c1cc(Cc2ccccc2)sc1N	48.3*	-4.7	3.3	·
COc1ccc(NS(=O)(=O)c2cccc(C(=O)OCC(=O)c3c(N)n(C)c(=O)n(C)c3=O)c2)cc1	11.7	-4.3	-5.5	-13.8
O=C(c1ccccc1[N+](=O)[O-])N1CCCC(C(=O)N2CCCCCC2)C1 (centres undefined)	-3.7	-7.2	6.8	-1.4
COC(=O)c1c(-c2ccc(OC)cc2)c2c(c3c4cc(OC)ccc4n(C(=O)c4ccccc4)c13)C(=O)N(C)C2	1.7	-6.9	0.9	·
CCOc1cc(S(=O)(=O)N2CCN(CC)CC2)ccc1Cl	4.3	-1.2	2.9	1.2
CCCc1ccc(Oc2cn[nH]c2-c2ccc(O)c(C)c2O)cc1	46.6*	1.6	3.5	5.0
CCOc1cc(/C=N/NC(N)=O)cc(Br)c1OCC(=O)Nc1cccc2ccccc12	-11.2	43.6*	-10.1	-10.0
CCCn1cnnc1CNC(=O)[C@@H](Cc1ccccc1)NC(=O)[C@H]1O[C@@H](n2ccc(=O)[nH]c2=O)[C@H](O)[C@@H]1O	0.6	-7.1	3.8	·
Cc1ccc(N)c([N+](=O)[O-])c1	-2.0	0.2	-5.8	13.5
O=C(N/N=C\c1cccc([N+](=O)[O-])c1O)C1COc2ccccc2O1 (centres undefined)	-2.1	3.2	3.5	35.9
CC(=O)N1C[C@@H](CN2C(=O)CCC2=O)[C@@H]2C[C@H]1c1ccccc1N2C	0.6	-4.2	-0.1	·
Cc1ccc(-c2nc3ncccn3c2Nc2ccc3c(c2)OCCO3)cc1	41.4*	-6.2	44.1*	-1.8
Cc1ccc2cc(CN(Cc3ccco3)C(=O)NC3CCCCC3)c(=O)[nH]c2c1C	3.2	-6.3	-3.5	12.5
COCc1[nH]nc2c1C(c1cccc(C(F)(F)F)c1)NC2=O (centres undefined)	4.8	-5.3	10.3	·
COc1ccc(S(=O)(=O)N2CCC(C(=O)N3CCCCC3)CC2)cc1OC	-1.6	-2.6	4.6	-16.7
O=C(CCN1C(=O)C2C3C=CC(C4CC34)C2C1=O)OCC(=O)c1ccccc1 (centres undefined)	-2.9	-1.5	-2.2	-11.4
O=C(O)[C@H]1CCCN1C(=O)c1ccccc1N1C(=O)[C@@H]2Cc3c([nH]c4ccccc34)C(c3cccc(Cl)c3)N2C1=O (some centres undefined)	22.3	-4.3	35.2*	5.7
CC(C)c1ccc(Nc2nc(Cl)nc(NCCO)n2)cc1	5.1	-10.5	4.7	1.2
Clc1ccc(-c2nc3ncccn3c2Nc2ccc3c(c2)OCCO3)cc1	44.6*	-2.9	41.6*	5.3
CCCNC(=O)c1n[nH]c(=O)c2ccccc12	1.0	0.4	-3.4	-8.4
CCCC(=O)OC[C@H]1CN(C2CCCC2)S(=O)(=O)c2c(Oc3ccc(C(C)(C)C)cc3)cccc2O1	0.1	3.2	-1.2	·
SMILES	NPR1 activator	GalR3 antag	NPR2 activator	Arrestin-AP2 inh
COc1ccc(-n2nc(C#N)c(Cl)cc2=O)cc1	46.5*	-9.1	0.9	10.4
CCCCNC(=O)C[C@H]1C[C@@]2(C(=O)OC)C(=C[C@H](COCc3ccccc3)O[C@@H]2C)N(CCc2ccc(OC)c(OC)c2)C1=O	0.4	·	-1.1	·
Cn1c(=O)[nH]c(=O)c2c1nc(N1CCNCC1)n2Cc1ccccc1	-2.0	-11.6	-3.2	7.0
Cc1cc(C)c2cc(CN(CC3CCCO3)C(=S)NCc3ccco3)c(=O)[nH]c2c1 (centres undefined)	2.9	-3.4	9.2	-15.2
O=C1C(SCCO)=C(SCCO)C(=O)c2ccccc21	50.5*	·	-6.7	25.8
Cc1cc(C)c2cc(CN(Cc3ccco3)C(=O)NCc3ccccc3)c(=O)[nH]c2c1	-13.8	14.4*	-3.2	5.6
O=C(CSc1nnc(-c2ccccn2)n1-c1ccccc1)Nc1ccc(OCc2ccccc2)cc1	1.4	·	3.6	·
COc1ccc(COc2cc(-c3cccc(OC)c3)nc3ccc(N)cc23)cc1	55.9*	-3.0	52.8*	-2.5
CN1CCN(C2=C(Cl)C(=O)C(c3cnc(N4CCCCC4)s3)=C(Cl)C2=O)CC1	·	·	·	107.0*
CN1CC(=O)N2[C@H](c3ccc4c(c3)OCO4)c3[nH]c4ccccc4c3C[C@@H]2C1=O	49.5*	-3.8	57.5*	2.4
CCOc1cc(/C=C2\C(=O)N(CCC#N)N=C2C)ccc1OCC(N)=O	7.2	-4.4	-3.0	-8.1
CCOC(=O)C1=C(N)Oc2cc(O)ccc2C1c1ccc(Br)cc1 (centres undefined)	53.4*	-10.8	9.2	4.4
C/C(=N\O)C(C)NC(=O)c1ccccc1 (centres undefined)	1.5	0.4	3.1	4.9
O=C(CCN1CCC(c2ccccc2)C1)c1cccs1 (centres undefined)	51.6*	-1.5	0.1	7.3
CN1C(=O)[C@@]2(O[C@H]3[C@H]4C=C[C@@H]([C@H]5C(=O)N(Cc6ccccc6)C(=O)[C@@H]45)N3C3=C2C(=O)CC3)c2ccccc21	5.1	-5.1	2.0	·
C#CCSc1ncc(S(=O)(=O)c2ccccc2)c(=O)[nH]1	0.2	5.6	3.7	-10.5
CCOC(=O)[C@]12CCCC=C1N(Cc1ccc(OC)cc1)C(=O)[C@@H]2CC(=O)NCCc1ccccc1OC	-4.8	·	-0.4	·
CCCC(=O)N1CCC[C@]2(CC[C@@H](CCC(=O)OCC)O2)C1	1.6	·	11.7	·
CC(C)[C@H](NS(=O)(=O)c1ccc(F)cc1F)C(=O)N1CCC[C@H]1C(=O)NCc1ccccc1	-1.5	-2.6	-1.4	·
C=CCN1C(=O)c2n[nH]c(C)c2C1c1ccc(C)cc1 (centres undefined)	3.4	-3.6	10.5	·
Clc1ncnc2c1oc1ccccc12	53.2*	-8.4	34.0	2.2
COc1cc(/C(C)=N/NC(=S)NC(C)C)cc(OC)c1OC	23.8	1.5	38.8*	29.8
CS(=O)(=O)c1nc(-c2ccccc2)cc(C(F)(F)F)n1	·	22.9*	·	17.4
Cc1ccc(NC2=NC(c3ccccc3)n3c(nc(C)cc3=O)N2)c(C)c1 (centres undefined)	28.8	-6.3	38.5*	-11.6
Brc1ccccc1Cn1c(-c2cscn2)nc2ccccc21	36.2	-7.6	39.0*	13.8
O=C1Cn2nnc(-c3ccccc3)c2C2c3cc(Br)ccc3CCN12 (centres undefined)	-6.4	-7.2	-10.4	·
C=CCNC(=S)Nc1c(C(=O)OC)[nH]c2cc(OC)ccc12	19.7	3.3	35.8*	6.3
O=c1n(Cc2ccccc2Cl)c2sc3c(c2c2ncnn12)CCCC3	25.1	2.9	38.7*	2.9
COc1cc(F)ccc1-c1cc(C(=O)NCc2cccs2)[nH]n1	9.9	-7.6	1.7	·
COC(=O)[C@]12C[C@H](CC(=O)N3CCCCC3)C(=O)N(CCc3ccc(OC)c(OC)c3)C1=C[C@H](C(C)(C)C)O[C@@H]2C	-3.6	·	-6.0	·
